A short description of one data set: in vitro. The following applies: human, liver microsomes.
In another data set the test system is Plasma. Nature of the data set: Fraction unbound in FVB/N mouse plasma at 1 uM after 6 hrs by equilibrium dialysis. The class given is ADME, cell-free.
Data set [1] in a line: Intrinsic clearance in rat liver microsomes. The class given is ADME, Microsome. The following applies: read-out: CLH.
The nature of data set [2]: Ratio of drug uptake in brain to plasma in FVB/N mouse at 10 mg/kg, sc after 60 mins. The class given is ADME, organism-based. Also on record: dose 10 mg/kg, route subcutaneous. The following applies: brain and plasma, read-out: BPR. The method in brief:
(§1)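 Mice dosed 10 mg/kg subcutaneously; plasma and brain exposures taken at 60 min. Unbound fractions determined by equilibrium dialysis.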

Data set [3] is described as follows: Ratio of free drug concentration in brain to free drug concentration in plasma in FVB/N mouse at 10 mg/kg, sc after 60 mins. On the set-up: dose 10 mg/kg, route subcutaneous. The class given is ADME, organism-based. The note with it: brain and plasma (free concentrations), read-out: K(p,uu,brain). A digest of the protocol:
as §1

SMILES strings stand for the structures.

Results on nine molecules are retold here after ChEMBL document CHEMBL2177091, “Spirocyclic sulfamides as β-secretase 1 (BACE-1) inhibitors for the treatment of Alzheimer's disease: utilization of structure based drug design, WaterMap, and CNS penetration studies to identify centrally efficacious inhibitors” (J Med Chem, 2012).

Turning to `CCc1n[nH]c2ccc(CN3CC[C@@]4(C[C@@H]3C)CN(C)S(=O)(=O)N4c3cccc(F)c3)cc12`, in “in vitro”, the CLint scaled is 74.2 mL/min/kg.

As for `CC(C)Oc1cccc(CN2CC[C@@]3(C[C@@H]2C)CN(C)S(=O)(=O)N3c2cccc(F)c2)c1`, the values for the CLint scaled (in the data set “in vitro”; in data set [1]) were more than 19 mL/min/kg and more than 65.5 mL/min/kg, respectively. Besides, in the data set with Plasma, the Cp(f) is 0.036. Moreover, the Kp at 1 h in data set [2] is 0.97. For the same molecule, in data set [3], the Kp uu at 1 h was found to be 0.65.

In “in vitro”, `C[C@H]1C[C@]2(CCN1Cc1ccc(O)c(Cl)c1)CN(C)S(=O)(=O)N2c1cccc(F)c1` returned a CLint scaled of 173 mL/min/kg.

In turn, `C[C@H]1C[C@]2(CCN1Cc1ccc(O)cc1)CN(C)S(=O)(=O)N2c1cccc(F)c1` had a CLint scaled in “in vitro” of 152 mL/min/kg.

`C[C@H]1C[C@]2(CCN1Cc1ccc3[nH]ccc3c1)CN(C)S(=O)(=O)N2c1cccc(F)c1`: in “in vitro”, the CLint scaled was 175 mL/min/kg.

Regarding `CC(C)Oc1cc(CN2CC[C@@]3(C[C@@H]2C)CN(C)S(=O)(=O)N3c2cccc(F)c2)ccc1O`, the CLint scaled in the data set “in vitro” came to 15.4 mL/min/kg; in data set [1], 59.7 mL/min/kg. Further, the Cp(f) in the data set on Plasma stood at 0.17. Besides, the Kp at 1 h in data set [2] came to 0.35. The Kp uu at 1 h in data set [3] amounted to 0.27.

`CC(=O)Nc1ccc(CN2CC[C@@]3(C[C@@H]2C)CN(C)S(=O)(=O)N3c2cccc(F)c2)cc1` had a CLint scaled in the data set “in vitro” of more than 300 mL/min/kg.

`CC(C)Oc1cccc(CN2CC[C@]3(CNS(=O)(=O)N3c3cccc(F)c3)C[C@@H]2C)c1`: the CLint scaled in the data set “in vitro” was more than 19 mL/min/kg; in data set [1] it was more than 65.5 mL/min/kg. The Cp(f) in the data set with Plasma was 0.041. Further, the Kp at 1 h in data set [2] turned out to be 0.67. In addition, in data set [3], the Kp uu at 1 h was 0.22.

For the molecule `CCOc1cc(CN2CC[C@@]3(C[C@@H]2C)CN(C)S(=O)(=O)N3c2cccc(F)c2)ccc1O`, the CLint scaled in the data set “in vitro” came to 79.9 mL/min/kg.
